ChEMBL document CHEMBL1828547, “Synthesis and antimalarial activity of 2-guanidino-4-oxoimidazoline derivatives” (J Med Chem, 2011)
In brackets after ≈: the same amount, converted by molar mass. Activity calls are given as the source filed them. No cut-off for these calls is given here.

Key:
[1] = Metabolic stability in mouse assessed as half life at 160 mg/kg, po by LC-MS/MS analysis; format: ADME, organism-based; parameters: dose 160 mg/kg, route oral
[2] = Metabolic stability in human assessed as half life at 320 mg/kg, po by LC-MS/MS analysis; format: ADME, organism-based; parameters: dose 320 mg/kg, route oral
Plasmodium berghei [3] = experiment: Antimalarial activity against Plasmodium berghei […] mouse model assessed as causal prophylactic activity at 160 mg/kg, po administered one day before infection, on day of infection and one day post infection; format: functional, organism-based; parameters: dose 160 mg/kg
Method in brief: (§1)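 Sporozoite-challenged exoerythrocytic mouse model using P. berghei. Compound ground and suspended in hydroxyethylcellulose with Tween 80 for oral dosing, given once daily for 3 consecutive days: day before, 4 h before, and day after sporozoite inoculation. Dose in (mg/kg)/day. Mice are scored for protection (causal prophylaxis) and for delay in patency.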

Plasmodium falciparum [4] = experiment: Antimalarial activity against blood stage Plasmodium falciparum W2 assessed as [3H]-hypoxanthine uptake after 24 hrs by scintillation counting; format: functional, organism-based
Plasmodium falciparum [5] = experiment: Antimalarial activity against blood stage Plasmodium falciparum D6 assessed as [3H]-hypoxanthine uptake after 24 hrs by scintillation counting; format: functional, organism-based
Plasmodium berghei [6] = experiment: Antimalarial activity against Plasmodium berghei […] mouse model assessed as delay in patency time at 320 mg/kg, po administered one day before infection, on day of infection and one day post infection; format: functional; method in brief: as §1
Plasmodium berghei [7] = experiment: Antimalarial activity against Plasmodium berghei […] mouse model assessed as causal prophylactic activity at 320 mg/kg, po administered one day before infection, on day of infection and one day post infection; format: functional, organism-based; parameters: dose 320 mg/kg
Method in brief: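 Sporozoite-inoculated P. berghei exoerythrocytic (EE) mouse model. Compound ground and suspended in hydroxyethylcellulose plus Tween 80 for oral dosing, given once daily for 3 consecutive days: day before, 4 h before, and day after sporozoite inoculation (days −1, 0, 1). Dose in (mg/kg)/day. Read-out is mice protected per group (causal prophylaxis) or delay in patency.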

[8] = Metabolic stability in human assessed as half life at 160 mg/kg, po by LC-MS/MS analysis; format: ADME, organism-based; parameters: dose 160 mg/kg, route oral
Plasmodium falciparum [9] = experiment: Antimalarial activity against blood stage Plasmodium falciparum TM91C235 assessed as [3H]-hypoxanthine uptake after 24 hrs by scintillation counting; format: functional, organism-based
Plasmodium berghei [10] = experiment: Antimalarial activity against Plasmodium berghei […] mouse model assessed as delay in patency time at 160 mg/kg, po administered one day before infection, on day of infection and one day post infection; format: functional; method in brief: as §1
Plasmodium cynomolgi [11] = experiment: Antimalarial activity against Plasmodium cynomolgi infected in rhesus monkey assessed as delay in patency time at 50 mg/kg, po administered one day before infection, on day of infection followed by 1 day post infection; format: functional
Method in brief: (§2)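 Rhesus monkeys challenged with P. cynomolgi sporozoites. Oral dosing on days −1, 0 and 1 in HECT or MC vehicle, with dose in (mg/kg)/day. Read-out is the first day of patency and the delay in patency relative to vehicle-treated controls.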

Plasmodium berghei [12] = experiment: Antimalarial activity against Plasmodium berghei […] mouse model assessed as causal prophylactic activity at 40 mg/kg, po administered one day before infection, on day of infection and one day post infection; format: functional, organism-based; parameters: dose 40 mg/kg; method in brief: as §1
[13] = Metabolic stability in mouse assessed as half life at 320 mg/kg, po by LC-MS/MS analysis; format: ADME, organism-based; parameters: dose 320 mg/kg, route oral; details: in vivo
Rhesus monkey [14] = experiment: Drug uptake in im dosed rhesus monkey measured after 24 hrs; format: ADME, organism-based, Macaca mulatta; details: in vivo
Rhesus monkey [15] = experiment: Drug uptake in rhesus monkey after 24 hrs relative to control; format: ADME, organism-based, Macaca mulatta; details: in vivo
[16] = Half life in po dosed rhesus monkey; format: ADME, organism-based, Macaca mulatta; details: in vivo
Rhesus monkey [17] = experiment: Drug uptake in po dosed rhesus monkey assessed as 1-(3,4-dichlorophenyl)-2-(1-isopropyl-4,5-dioxo-4,5-dihydro-1H-imidazol-2-yl)guanidine measured after 24 hrs; format: ADME, organism-based, Macaca mulatta; details: in vivo
[18] = Half life in im dosed rhesus monkey; format: ADME, organism-based, Macaca mulatta; details: in vivo
Rhesus monkey [19] = experiment: Drug uptake in im dosed rhesus monkey assessed as 1-(3,4-dichlorophenyl)-2-(1-isopropyl-4,5-dioxo-4,5-dihydro-1H-imidazol-2-yl)guanidine measured after 24 hrs; format: ADME, organism-based, Macaca mulatta; details: in vivo
Rhesus monkey [20] = experiment: Drug uptake in po dosed rhesus monkey measured after 24 hrs; format: ADME, organism-based, Macaca mulatta; details: in vivo
Plasmodium cynomolgi [21] = experiment: Antimalarial activity against Plasmodium cynomolgi infected in rhesus monkey assessed as delay in patency time at 0.316 mg/kg, po administered one day before infection, on day of infection followed by 1 day post infection; format: functional; method in brief: as §2

| Structure (SMILES) | half-life [1] | half-life [2] | IC50 (Plasmodium falciparum [4]) | IC50 (Plasmodium falciparum [5]) | half-life [8] | IC50 (Plasmodium falciparum [9]) | half-life [13] | Time (Plasmodium berghei [10]) | also measured |
| --- | --- | --- | --- | --- | --- | --- | --- | --- | --- |
| CC(C)N1CC(=O)N=C1N/C(=N/c1ccc(Cl)c(Cl)c1)N1CCCC1 | > 60 min | – | 2.2 µg/mL (≈ 5.75 µM) | > 5 µg/mL | > 60 min | > 5 µg/mL | – | 2 days | – |
| CC(C)N1CC(=O)N=C1N/C(=N\C(=O)C(C)(C)C)Nc1ccc(Cl)c(Cl)c1 | > 60 min | – | 4.9 µg/mL (≈ 11.9 µM) | 3.19 µg/mL (≈ 7.74 µM) | > 60 min | > 1.28 µg/mL | – | 3 days | Time (Plasmodium cynomolgi [11]): 0 days; Activity (Plasmodium berghei [12]): inactive |
| CC/N=C(\NC1=NC(=O)CN1C(C)C)Nc1ccc(Cl)c(Cl)c1 | – | – | 2.27 µg/mL (≈ 6.37 µM) | 3.38 µg/mL (≈ 9.49 µM) | – | 3.01 µg/mL (≈ 8.45 µM) | – | – | – |
| CC(C)/N=C(\NC1=NC(=O)CN1C)Nc1ccc(Cl)c(Cl)c1 | – | > 60 min | > 5 µg/mL | > 5 µg/mL | – | > 5 µg/mL | 49.8 min | 2 days | – |
| CC(C)N1CC(=O)N=C1N/C(=N\C(C)(C)C)Nc1ccc(Cl)c(Cl)c1 | 1.72 min | – | 1.49 µg/mL (≈ 3.88 µM) | 3 µg/mL (≈ 7.81 µM) | 39.7 min | 5.2 µg/mL (≈ 13.5 µM) | – | – | Activity (Plasmodium berghei [3]): inactive |
| CC(C)N1C(=O)C(=O)NC1=NC(=NC(=O)OC(C)(C)C)Nc1ccc(Cl)c(Cl)c1 | – | – | – | – | – | – | – | – | Drug uptake (Rhesus monkey [14]): 96%; Ratio (Rhesus monkey [15]): 10; half-life [16]: 534 min; Drug uptake (Rhesus monkey [17]): 4%; half-life [18]: 70.5 h; Drug uptake (Rhesus monkey [19]): 4%; Drug uptake (Rhesus monkey [20]): 86% |
| COc1cc(C)c2c(Oc3cccc(C(F)(F)F)c3)c(OC)cc(NC(C)CCCN)c2n1 (stereo unspecified) [TAFENOQUINE] | – | – | – | – | – | – | – | – | Time (Plasmodium cynomolgi [21]): 2 days |
| CC(C)N/C(=N\C(=O)C(C)(C)C)NC1=NC(=O)CN1c1ccc(Cl)c(Cl)c1 | – | 40.5 min | 4.87 µg/mL (≈ 11.8 µM) | 4.65 µg/mL (≈ 11.3 µM) | – | – | 13.5 min | 2 days | Time (Plasmodium berghei [6]): 2 days |

The next lines start with results.

| half-life [1] | half-life [2] | IC50 (Plasmodium falciparum [4]) | IC50 (Plasmodium falciparum [5]) | half-life [8] | IC50 (Plasmodium falciparum [9]) | half-life [13] | Structure (SMILES) | Time (Plasmodium berghei [10]) | also measured |
| --- | --- | --- | --- | --- | --- | --- | --- | --- | --- |
| > 60 min | > 60 min | 2.58 µg/mL (≈ 5.3 µM) | 2.45 µg/mL (≈ 5.03 µM) | – | – | – | CC(C)(C)N/C(=N/C1=NC(=O)CN1c1ccc(Cl)c(Cl)c1)Nc1ccc(Cl)c(Cl)c1 | – | Activity (Plasmodium berghei [3]): inactive |
| 27.2 min | – | 2.86 µg/mL (≈ 6.04 µM) | 1.66 µg/mL (≈ 3.51 µM) | 39.2 min | 2.83 µg/mL (≈ 5.98 µM) | – | CC(C)/N=C(\NC1=NC(=O)CN1c1ccc(Cl)c(Cl)c1)Nc1ccc(Cl)c(Cl)c1 | – | Time (Plasmodium berghei [6]): 1 days; Activity (Plasmodium berghei [7]): inactive; Activity (Plasmodium berghei [3]): inactive |
| 18 min | – | 1.98 µg/mL (≈ 5 µM) | > 5 µg/mL | 28 min | – | – | CC(C)N1CC(=O)N=C1N/C(=N/c1ccc(Cl)c(Cl)c1)N1CCCCC1 | – | Activity (Plasmodium berghei [3]): inactive |
| > 60 min | – | 1.01 µg/mL (≈ 2.95 µM) | 2.75 µg/mL (≈ 8.04 µM) | > 60 min | > 5 µg/mL | – | CC(C)(C)N1CC(=O)N=C1NC(=N)Nc1ccc(Cl)c(Cl)c1 | 2 days | Activity (Plasmodium berghei [7]): Active |
| – | 53 min | 0.37 µg/mL (≈ 0.999 µM) | 1.65 µg/mL (≈ 4.46 µM) | – | > 5 µg/mL | 17 min | CC(C)/N=C(\NC1=NC(=O)CN1C(C)C)Nc1ccc(Cl)c(Cl)c1 | 1 days | Time (Plasmodium cynomolgi [11]): 4 days; Activity (Plasmodium berghei [7]): Active |
| – | 59.2 min | 1.55 µg/mL (≈ 3.64 µM) | 0.78 µg/mL (≈ 1.83 µM) | – | – | > 60 min | CCC(CC)C(=O)/N=C(\NC1=NC(=O)CN1c1cccc(Cl)c1Cl)NC(C)C | – | Time (Plasmodium berghei [6]): 2 days |
| – | > 60 min | 0.63 µg/mL (≈ 1.47 µM) | 0.56 µg/mL (≈ 1.31 µM) | – | 0.9 µg/mL (≈ 2.1 µM) | > 60 min | CC(C)N/C(=N/C(=O)OC(C)(C)C)NC1=NC(=O)CN1c1cccc(Cl)c1Cl | – | – |
